Columns and labels:
[1] = test system: naive CD8+ T cells derived from HD-PBMCs; type: cell-based, human; conditions: for CD8+ T-cell induction by AKF9 variants, in words: seven HD-PBMCs, cocktail of AKF9 variants along with the WT, tetramer staining; for immunogenicity (CD8+ T-cell induction), in words: six HD-PBMCs, cocktail of four natural HLA-A24 neoantigens
HLA-A24 on T2-A24 cells = assay: Peptide-HLA class I stability assay; type: binding, human; conditions: peptide 0.3 to 3 µM
Method in brief: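 TAP-deficient T2-A24 cells were pre-cultured overnight at 25°C. Cells were pulsed with mutant or WT peptide (0.3–3 µM) for 1 h at 25°C, then 3 h at 37°C. Surface HLA-A24 was stained with anti-HLA-A24 (C7709A2) and goat anti-mouse IgG-FITC, then read by flow cytometry. ΔMFI = MFI with peptide minus MFI without. Known HLA-A24 binder and non-binder peptides were controls. Comparison at 1 µM, SEM (n = 3), two-tailed t-test.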

[2] = test system: neoantigen-reactive CD8+ T-cell clones; assay: IFNγ ELISpot assay of neoantigen-reactive CD8+ T-cell clones; type: cell-based, human; conditions: T2-A24 pulsed with 20 µM peptide, 24 h 37°C
Method in brief: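 Clones came from single tetramer-positive CD8+ cells sorted and expanded with irradiated allogeneic feeders, 5 μg/mL PHA and 100 IU/mL IL-2. T2-A24 cells were pre-incubated with 20 µM mutant or WT peptide for 2 h at 25°C. Spots were detected with 2 µg/mL biotinylated anti-IFNγ, streptavidin-HRP and AEC substrate.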

Sequence	CD8+ T-cell induction by AKF9 variants, in words [1]	immunogenicity (CD8+ T-cell induction), in words [1]	other results
AYLEAIHDF [ADF9]	increased the frequency	–	–
AYLEAIHHF [AHF9]	increased the frequency	–	–
AYLEAIHKF [AKF9]	increased the frequency	immunogenic	effect of the mutation on pHLA I stability versus wild-type peptide (HLA-A24 on T2-A24 cells): unaltered; number of HDs with CD8+ T-cell response ([1]; of six HD-PBMCs, response = ≥ 4-fold increase with ≥ 0.1% tetramer+ CD8+ cells): three
AYLEAIHNF [ANF9]	–	–	recognition by ADF9-reactive CD8+ T-cell clones (D1-D5), IFNγ ELISpot [2]: three of the five clones
AYLEAIHYF [AYF9]	increased the frequency	–	–
HYAALRELI [HI9]	–	failed to induce T-cell responses	–
TLPEEFHEF [TEF9]	–	immunogenic	effect of the mutation on pHLA I stability versus wild-type peptide (HLA-A24 on T2-A24 cells): increased
VYVAKLHDI [VYI9]	–	failed to induce T-cell responses	–

From PMC7833734 (Oncoimmunology, 2021)
